Assay results published in article PMC3559019 (Chemistry & biology, 2013).

Columns and labels:
[1] = molecular target: Nef dimerization (Human immunodeficiency virus type 1 group M subtype B, UniProt P03407); test: BiFC assay for Nef dimerization in 293T cells; type: cell-based, HIV-1; conditions: 1–6 μM, 48 h
[2] = system: Nef-defective (ΔNef) HIV-1 NL4-3; test: Nef-defective HIV-1 replication in CEM-T4 cells; type: cell-based
[3] = system: SIV quasispecies ΔB670; test: SIV replication in CEM-174 cells; type: cell-based; conditions: Simian immunodeficiency virus, CEM174, 120 h, read-out: IC50, SIV replication
Method in brief: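 CEM-174 cells received test compound in DMSO over a range of concentrations, 1 h before infection with the pathogenic SIV quasispecies ΔB670. Replication was measured 5 d later as p27 Gag protein by ELISA.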

[4] = system: SIV ΔB670; test: SIV infectivity in TZM-bl reporter cells; type: cell-based; conditions: Simian immunodeficiency virus, read-out: IC50, SIV infectivity
Method in brief: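 TZM-bl reporter cells (2.5 × 10^4/well) were plated 8 h before infection to adhere. Test compound was pre-incubated with SIV ΔB670 for 4 h, then added to the cells (final 200 μl). After 48 h at 37 °C, cells were washed with PBS and lysed. Infectivity was read as luciferase luminescence.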

[5] = system: Nef-dependent SFK activation; test: Endogenous SFK activation in HIV-infected CEM-T4 cells; type: cell-based; conditions: 1.0 μM
Method in brief: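 CEM-T4 cells (1 × 10^5) were infected with 50 pg p24 equivalents/ml wild-type HIV-1 NL4-3, ΔNef mutant or Nef chimeras in 10 ml, with test compound (1 μM) or DMSO carrier. Cells were lysed 8 days later and SFKs were immunoprecipitated with a pan-specific antibody. Immunoblots used an anti-pY418 activation-loop antibody. Lysates were blotted for Gag, Nef and actin (loading control). Uninfected cells were included.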

[6] = molecular target: Lck (Homo sapiens, UniProt P06239); test: In vitro kinase assay, Lck; type: biochemical
[7] = molecular target: Lyn (Homo sapiens, UniProt P07948); test: In vitro kinase assay, Lyn; type: biochemical
[8] = system: HIV-1 Nef Asn126 mutants (Ala, Leu, Gln); test: Surface plasmon resonance, Nef Asn126 mutants; type: binding; conditions: SPR, B9 10 μM
[9] = molecular target: c-Src (Homo sapiens, UniProt P12931); test: In vitro kinase assay, c-Src; type: biochemical
[10] = system: HIV-1 NL4-3; test: HIV-1 infectivity in TZM-bl reporter cells; type: cell-based; conditions: luciferase 48 h

Sequence of Lyn (P07948 whole entry, species assumed): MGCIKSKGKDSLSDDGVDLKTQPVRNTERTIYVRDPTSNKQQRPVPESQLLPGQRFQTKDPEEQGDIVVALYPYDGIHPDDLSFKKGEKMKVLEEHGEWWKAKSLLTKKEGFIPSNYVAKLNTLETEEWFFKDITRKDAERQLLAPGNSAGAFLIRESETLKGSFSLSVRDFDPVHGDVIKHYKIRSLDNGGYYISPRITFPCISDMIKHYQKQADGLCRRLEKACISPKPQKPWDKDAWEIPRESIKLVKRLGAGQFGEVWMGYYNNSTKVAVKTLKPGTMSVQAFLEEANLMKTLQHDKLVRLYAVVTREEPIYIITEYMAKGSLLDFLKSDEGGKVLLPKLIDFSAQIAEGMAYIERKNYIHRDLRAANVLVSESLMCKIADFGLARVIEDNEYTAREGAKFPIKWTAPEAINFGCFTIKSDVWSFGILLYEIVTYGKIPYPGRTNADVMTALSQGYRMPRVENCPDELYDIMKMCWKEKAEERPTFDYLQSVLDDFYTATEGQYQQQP
Sequence of Lck (P06239 whole entry, species assumed): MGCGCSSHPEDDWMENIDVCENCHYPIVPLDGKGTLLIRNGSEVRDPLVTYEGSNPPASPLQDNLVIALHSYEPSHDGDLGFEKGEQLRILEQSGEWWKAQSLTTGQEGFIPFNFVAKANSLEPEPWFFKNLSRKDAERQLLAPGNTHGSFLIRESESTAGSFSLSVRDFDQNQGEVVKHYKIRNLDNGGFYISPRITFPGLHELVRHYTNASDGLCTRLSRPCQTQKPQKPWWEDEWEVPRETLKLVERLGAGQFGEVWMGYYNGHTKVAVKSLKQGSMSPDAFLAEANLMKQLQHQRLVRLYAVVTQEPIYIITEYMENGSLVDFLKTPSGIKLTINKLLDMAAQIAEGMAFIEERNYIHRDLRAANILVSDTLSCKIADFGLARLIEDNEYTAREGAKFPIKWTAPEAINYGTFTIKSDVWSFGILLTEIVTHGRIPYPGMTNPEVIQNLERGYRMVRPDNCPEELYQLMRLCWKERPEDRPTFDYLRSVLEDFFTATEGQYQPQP
Sequence of c-Src (P12931 whole entry, species assumed): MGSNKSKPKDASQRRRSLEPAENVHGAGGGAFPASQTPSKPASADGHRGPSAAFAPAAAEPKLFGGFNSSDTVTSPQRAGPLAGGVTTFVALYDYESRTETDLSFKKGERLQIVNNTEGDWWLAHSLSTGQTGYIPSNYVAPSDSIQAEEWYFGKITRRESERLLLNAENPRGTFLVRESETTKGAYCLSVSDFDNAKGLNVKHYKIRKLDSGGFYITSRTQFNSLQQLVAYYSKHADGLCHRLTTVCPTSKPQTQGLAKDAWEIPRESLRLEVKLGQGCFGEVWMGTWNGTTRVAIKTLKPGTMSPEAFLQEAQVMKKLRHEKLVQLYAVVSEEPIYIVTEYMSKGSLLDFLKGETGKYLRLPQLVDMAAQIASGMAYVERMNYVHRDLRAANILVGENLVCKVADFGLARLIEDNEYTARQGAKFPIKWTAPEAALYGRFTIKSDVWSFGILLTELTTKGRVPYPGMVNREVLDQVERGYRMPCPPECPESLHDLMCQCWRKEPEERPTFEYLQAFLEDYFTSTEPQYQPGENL
Sequence of Nef dimerization (P03407 whole entry): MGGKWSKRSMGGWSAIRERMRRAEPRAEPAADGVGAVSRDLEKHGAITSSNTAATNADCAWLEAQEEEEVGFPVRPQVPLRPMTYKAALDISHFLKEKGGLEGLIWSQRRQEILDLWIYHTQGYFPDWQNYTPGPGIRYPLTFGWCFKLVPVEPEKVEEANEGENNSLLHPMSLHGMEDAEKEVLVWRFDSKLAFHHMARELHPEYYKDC

## NC(=S)n1nc(-c2ccc([N+](=O)[O-])cc2)c(/N=N/c2cccc(Cl)c2)c1O [B9, (E)-4-((3-chlorophenyl)diazenyl)-5-hydroxy-3-(4-nitrophenyl)-1H-pyrazole-1-carbothioamide]
[1]
  Nef BiFC signal (Nef dimerization): concentration-dependent loss
[2]; 0.3 and 1.0 μM, 10 days
  Effect on Nef-defective HIV replication (chimera experiment): no effect
[2]; highest concentration tested 3.0 μM
  Effect on replication of Nef-defective HIV-1: unaffected
[3]
  IC50: ~1000 nM
[4]
  IC50: ~3000 nM
[5]
  Nef-dependent SFK activation (pY418): completely inhibited
[6]
  IC50: > 20000 nM
[7]
  IC50: > 20000 nM
[8]
  Binding to Nef Asn126 mutants: none of these mutants demonstrated detectable binding
[9]
  IC50: > 20000 nM
[10]
  Nef-mediated enhancement of HIV-1 infectivity: inhibited Nef-mediated enhancement of HIV-1 infectivity in a concentration-dependent manner
